Values after ≈ are worked out from the molar mass of the structure shown. Square brackets hold non-standard residues; d marks the D form. Peptide text beside a SMILES is read from it. Gly(N-(CH2)6NH2) = NCCCCCCNCC(=O)O; Nspe = C[C@H](NCC(=O)O)c1ccccc1; NhArg = N=C(N)NCCCCNCC(=O)O; Nphe = O=C(O)CNCc1ccccc1
Experiments:
[1] = Selectivity index, ratio of ED50 for human HepG2 cells to MIC for Staphylococcus aureus 3R7089 strain Oxford/ATCC 9144; assay type: toxicity; conditions: read-out: Selectivity Index
[2] = Cytotoxicity against human HepG2 cells assessed as reduction in cell viability pretreated for 1 hr followed by DMEM addition measured after 24 hrs by alamar blue assay; assay type: cell-based; conditions: read-out: ED50
Summary of the method: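 HepG2 cells are kept in DMEM high glucose with 10% heat-inactivated FBS and 1% P/S at 37 °C, 5% CO2, and seeded at 2x10^4 cells/well one day ahead. They are exposed to compounds (100 to 3 µM, from 5 mM DMSO stocks) in 50 µL for 1 h. Medium is then added and cells incubated 24 h. alamarBlue is read after 2 h (Ex 560/Em 600). Triplicate on ≥2 occasions; ED50 from dose-response; DMSO negative control.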

[3] = Selectivity index, ratio of ED50 for human HaCaT cells to MIC for Escherichia coli K-12 W3110 ATCC 27325; assay type: toxicity; conditions: read-out: Selectivity Index
[4] = Selectivity index, ratio of ED50 for human HepG2 cells to MIC for Pseudomonas aeruginosa PAO1 ATCC 15692; assay type: toxicity; conditions: read-out: Selectivity Index
[5] = tested on: Staphylococcus aureus; assay: Antibacterial activity against Staphylococcus aureus 3R7089 strain Oxford/ATCC 9144 incubated for 16 hrs under shaking condition; assay type: functional; conditions: 3R7089 strain Oxford/ATCC 9144, 16 h
Summary of the method: (§1)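 Broth microdilution (Andrews method) in Iso-sensitest broth. Overnight cultures are adjusted to A650 0.07 (0.5 McFarland) and diluted ten-fold. Compounds come from 5 mM DMSO stocks, 2-fold serially diluted, final 2–100 μM in a 1:1 inoculum:compound mix. Incubation is 37 °C for 16 h with shaking. MIC is the lowest concentration giving complete growth inhibition, read by absorbance; triplicate.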

[6] = Cytotoxicity against human HaCaT cells assessed as reduction in cell viability pretreated for 1 hr followed by DMEM addition measured after 24 hrs by alamar blue assay; assay type: cell-based; conditions: read-out: ED50
Summary of the method: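 HaCaT keratinocytes are grown in DMEM high glucose with 10% FBS and 1% P/S and seeded at 2x10^4 cells/well 24 h before treatment. Compound dilution series run 2–100 µM (5 mM DMSO stocks) in 50 µL for 1 h, then medium is added for 24 h at 37 °C, 5% CO2. alamarBlue is read after 1 h (Ex 540/Em 620). Triplicate, ≥2 occasions; ED50 from dose-response; amphotericin B positive control.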

[7] = Selectivity index, ratio of ED50 for human HepG2 cells to MIC for Escherichia coli K-12 W3110 ATCC 27325; assay type: toxicity; conditions: read-out: Selectivity Index
[8] = Selectivity index, ratio of ED50 for human HaCaT cells to MIC for Pseudomonas aeruginosa PAO1 ATCC 15692; assay type: toxicity; conditions: read-out: Selectivity Index
[9] = Selectivity index, ratio of ED50 for human HaCaT cells to MIC for Staphylococcus epidermidis clinical isolate; assay type: toxicity; conditions: read-out: Selectivity Index
[10] = Selectivity index, ratio of ED50 for human HaCaT cells to MIC for Staphylococcus aureus 3R7089 strain Oxford/ATCC 9144; assay type: toxicity; conditions: read-out: Selectivity Index
[11] = tested on: Pseudomonas aeruginosa; assay: Antibacterial activity against Pseudomonas aeruginosa PAO1 ATCC 15692 incubated for 16 hrs under shaking condition; assay type: functional; conditions: PAO1 ATCC 15692, 16 h; summary of the method: as §1
[12] = Selectivity index, ratio of ED50 for human HepG2 cells to MIC for Staphylococcus epidermidis clinical isolate; assay type: toxicity; conditions: read-out: Selectivity Index
[13] = tested on: Staphylococcus epidermidis; assay: Antibacterial activity against Staphylococcus epidermidis clinical isolate incubated for 16 hrs under shaking condition; assay type: functional; summary of the method: as §1

Compound: C[C@H](c1ccccc1)N(CC(N)=O)C(=O)CN(C(=O)CN(CCCCN)C(=O)CN(C(=O)CN(C(=O)CN(CCCCN)C(=O)CN(C(=O)CN(C(=O)CNCCCCN)[C@H](C)c1ccccc1)[C@@H](C)c1ccccc1)[C@H](C)c1ccccc1)[C@@H](C)c1ccccc1)[C@H](C)c1ccccc1 (stereo in doubt)
- selectivity ratio [1]: 50
- CC50 at 24 h [2]: > 100 µM
- selectivity ratio [3]: 8
- selectivity ratio [4]: 1
- MIC [5]: 2 µM (≈ 2.74 µg/mL)
- CC50 at 24 h [6]: > 100 µM
- selectivity ratio [7]: 8
- selectivity ratio [8]: 1
- selectivity ratio [9]: 50
- selectivity ratio [10]: 50
- MIC [11]: > 100 µM
- selectivity ratio [12]: 50

Compound: NCCCCCCNCC(=O)N(CC(=O)N(CC(=O)N(CCCCCCN)CC(=O)N(CC(=O)N(CC(=O)N(CCCCCCN)CC(=O)N(CC(=O)N(CC(=O)N(CCCCCCN)CC(=O)N(CC(=O)N(CC(N)=O)Cc1ccccc1)Cc1ccccc1)Cc1ccccc1)Cc1ccccc1)Cc1ccccc1)Cc1ccccc1)Cc1ccccc1)Cc1ccccc1 (H-[Gly(N-(CH2)6NH2)][Nphe][Nphe][Gly(N-(CH2)6NH2)][Nphe][Nphe][Gly(N-(CH2)6NH2)][Nphe][Nphe][Gly(N-(CH2)6NH2)][Nphe][Nphe]-NH2)
- selectivity ratio [1]: 50
- CC50 at 24 h [2]: > 100 µM
- selectivity ratio [3]: 8
- selectivity ratio [4]: 1
- MIC [5]: 2 µM (≈ 3.64 µg/mL)
- CC50 at 24 h [6]: > 100 µM
- selectivity ratio [7]: 8
- MIC [13]: 6 µM (≈ 10.9 µg/mL)
- selectivity ratio [8]: 1
- selectivity ratio [9]: 17
- selectivity ratio [10]: 50
- MIC [11]: > 100 µM
- selectivity ratio [12]: 17

Compound: NCCCCCCNCC(=O)N(CC(=O)N(CC(=O)N(CCCCCCN)CC(=O)N(CC(=O)N(CC(N)=O)Cc1ccccc1)Cc1ccccc1)Cc1ccccc1)Cc1ccccc1 (H-[Gly(N-(CH2)6NH2)][Nphe][Nphe][Gly(N-(CH2)6NH2)][Nphe][Nphe]-NH2)
- selectivity ratio [1]: 1
- CC50 at 24 h [2]: > 100 µM
- selectivity ratio [3]: 1
- selectivity ratio [4]: 1
- MIC [5]: > 100 µM
- CC50 at 24 h [6]: > 100 µM
- selectivity ratio [7]: 1
- MIC [13]: > 100 µM
- selectivity ratio [8]: 1
- selectivity ratio [9]: 1
- selectivity ratio [10]: 1
- MIC [11]: > 100 µM
- selectivity ratio [12]: 1

Compound: NCCCCNCC(=O)N(CC(=O)N(CC(=O)N(CCCCN)CC(=O)N(CC(=O)N(CC(=O)N(CCCCN)CC(=O)N(CC(=O)N(CC(N)=O)Cc1cccc(F)c1)Cc1cccc(F)c1)Cc1cccc(F)c1)Cc1cccc(F)c1)Cc1cccc(F)c1)Cc1cccc(F)c1
- selectivity ratio [1]: 7
- selectivity ratio [3]: 5
- selectivity ratio [4]: 2
- selectivity ratio [7]: 3
- selectivity ratio [8]: 3
- selectivity ratio [9]: 32
- selectivity ratio [10]: 11
- selectivity ratio [12]: 22

Compound: CC(c1ccccc1)N(CC(=O)N(CCCCN)CC(=O)N(CC(=O)N(CC(=O)N(CCCCN)CC(=O)N(CC(=O)N(CC(N)=O)[C@@H](C)c1ccccc1)Cc1ccc(F)cc1)C(C)c1ccccc1)Cc1ccc(F)cc1)C(=O)CN(Cc1ccc(F)cc1)C(=O)CNCCCCN (single isomer, unassigned)
- selectivity ratio [1]: 12
- CC50 at 24 h [2]: 36 µM
- selectivity ratio [3]: 2
- MIC [5]: 3 µM (≈ 4.14 µg/mL)
- CC50 at 24 h [6]: 52 µM
- MIC [13]: 2 µM (≈ 2.76 µg/mL)
- selectivity ratio [9]: 26
- selectivity ratio [10]: 17
- selectivity ratio [12]: 18

Compound: C[C@@H](c1ccccc1)N(CC(N)=O)C(=O)CN(C(=O)CN(CCCCCCN)C(=O)CN(C(=O)CN(C(=O)CNCCCCCCN)[C@@H](C)c1ccccc1)[C@@H](C)c1ccccc1)[C@@H](C)c1ccccc1
- selectivity ratio [1]: 1
- CC50 at 24 h [2]: > 100 µM
- selectivity ratio [3]: 1
- selectivity ratio [4]: 1
- MIC [5]: > 100 µM
- CC50 at 24 h [6]: > 100 µM
- selectivity ratio [7]: 1
- MIC [13]: 25 µM (≈ 24.4 µg/mL)
- selectivity ratio [8]: 1
- selectivity ratio [9]: 4
- selectivity ratio [10]: 1
- MIC [11]: > 100 µM
- selectivity ratio [12]: 4

Compound: NCCCCNCC(=O)N(CC(=O)N(CC(=O)N(CCCCN)CC(=O)N(CC(=O)N(CC(=O)N(CCCCN)CC(=O)N(CC(=O)N(CC(=O)N(CCCCN)CC(=O)N(CC(=O)N(CC(N)=O)Cc1cccc(F)c1)Cc1cccc(F)c1)Cc1cccc(F)c1)Cc1cccc(F)c1)Cc1cccc(F)c1)Cc1cccc(F)c1)Cc1cccc(F)c1)Cc1cccc(F)c1
- selectivity ratio [1]: 3
- selectivity ratio [3]: 1
- selectivity ratio [4]: 1
- selectivity ratio [7]: 1
- selectivity ratio [8]: 1
- selectivity ratio [9]: 8
- selectivity ratio [10]: 4
- selectivity ratio [12]: 6

Compound: CC(c1ccccc1)N(CC(=O)N(CCN)CC(=O)N(CC(=O)N(CC(=O)N(CCN)CC(=O)N(CC(=O)N(CC(N)=O)[C@@H](C)c1ccccc1)[C@@H](C)c1ccccc1)C(C)c1ccccc1)[C@@H](C)c1ccccc1)C(=O)CN(C(=O)CNCCN)C(C)c1ccccc1 (single isomer, unassigned)
- selectivity ratio [1]: 50
- CC50 at 24 h [2]: > 100 µM
- selectivity ratio [3]: 4
- selectivity ratio [4]: 1
- MIC [5]: 2 µM (≈ 2.57 µg/mL)
- CC50 at 24 h [6]: > 100 µM
- selectivity ratio [7]: 4
- selectivity ratio [8]: 1
- selectivity ratio [9]: 8
- selectivity ratio [10]: 50
- MIC [11]: > 100 µM
- selectivity ratio [12]: 8

Compound: C[C@@H](c1ccccc1)N(CC(N)=O)C(=O)CN(C(=O)CN(CCCCNC(=N)N)C(=O)CN(C(=O)CN(C(=O)CN(CCCCNC(=N)N)C(=O)CN(C(=O)CN(C(=O)CN(CCCCNC(=N)N)C(=O)CN(C(=O)CN(C(=O)CNCCCCNC(=N)N)[C@@H](C)c1ccccc1)[C@@H](C)c1ccccc1)[C@@H](C)c1ccccc1)[C@@H](C)c1ccccc1)[C@@H](C)c1ccccc1)[C@@H](C)c1ccccc1)[C@@H](C)c1ccccc1 (H-[NhArg][Nspe][Nspe][NhArg][Nspe][Nspe][NhArg][Nspe][Nspe][NhArg][Nspe][Nspe]-NH2)
- selectivity ratio [1]: 12
- selectivity ratio [3]: 3
- selectivity ratio [4]: 1
- CC50 at 24 h [6]: 20 µM
- selectivity ratio [7]: 2
- selectivity ratio [8]: 2
- selectivity ratio [9]: 20
- selectivity ratio [10]: 20
- selectivity ratio [12]: 12

Compound: C[C@@H](c1ccccc1)N(CC(N)=O)C(=O)CN(C(=O)CN(CCCCCCN)C(=O)CN(C(=O)CN(C(=O)CN(CCCCCCN)C(=O)CN(C(=O)CN(C(=O)CNCCCCCCN)[C@@H](C)c1ccccc1)[C@@H](C)c1ccccc1)[C@@H](C)c1ccccc1)[C@@H](C)c1ccccc1)[C@@H](C)c1ccccc1 (H-[Gly(N-(CH2)6NH2)][Nspe][Nspe][Gly(N-(CH2)6NH2)][Nspe][Nspe][Gly(N-(CH2)6NH2)][Nspe][Nspe]-NH2)
- selectivity ratio [1]: 33
- CC50 at 24 h [2]: > 100 µM
- selectivity ratio [3]: 4
- selectivity ratio [4]: 1
- MIC [5]: 3 µM (≈ 4.36 µg/mL)
- CC50 at 24 h [6]: > 100 µM
- selectivity ratio [7]: 4
- MIC [13]: 2 µM (≈ 2.91 µg/mL)
- selectivity ratio [8]: 1
- selectivity ratio [9]: 50
- selectivity ratio [10]: 33
- MIC [11]: > 100 µM
- selectivity ratio [12]: 50

Compound: CC(c1ccccc1)N(CC(=O)N(CCCCN)CC(=O)N(CC(=O)N(CC(=O)N(CCCCN)CC(=O)N(CC(=O)N(CC(N)=O)[C@@H](C)c1ccccc1)[C@@H](C)c1ccccc1)Cc1ccc(F)cc1)Cc1ccc(F)cc1)C(=O)CN(C(=O)CNCCCCN)[C@@H](C)c1ccccc1 (single isomer, unassigned)
- selectivity ratio [1]: 14
- CC50 at 24 h [2]: 43 µM
- selectivity ratio [3]: 5
- MIC [5]: 3 µM (≈ 4.13 µg/mL)
- CC50 at 24 h [6]: 65 µM
- selectivity ratio [7]: 3
- MIC [13]: 2 µM (≈ 2.75 µg/mL)
- selectivity ratio [8]: 3
- selectivity ratio [9]: 33
- selectivity ratio [10]: 22
- selectivity ratio [12]: 22

Compound: NCCCCNCC(=O)N(CC(=O)N(CC(=O)N(CCCCN)CC(=O)N(CC(=O)N(CC(=O)N(CCCCN)CC(=O)N(CC(=O)N(CC(N)=O)Cc1ccccc1)Cc1ccccc1)Cc1ccccc1)Cc1ccccc1)Cc1ccccc1)Cc1ccccc1
- selectivity ratio [1]: 4
- CC50 at 24 h [2]: > 100 µM
- selectivity ratio [3]: 2
- selectivity ratio [4]: 1
- CC50 at 24 h [6]: > 100 µM
- selectivity ratio [7]: 2
- selectivity ratio [8]: 1
- selectivity ratio [9]: 17
- selectivity ratio [10]: 4
- MIC [11]: > 100 µM
- selectivity ratio [12]: 17

Source: ChEMBL document CHEMBL4261490, “Exploring the links between peptoid antibacterial activity and toxicity” (Medchemcomm, 2017)
